Bioassay records deposited in PubChem by PCMD.
eIF2B yeast act = eIF2B (yeast) activity modulation. S. cerevisiae eIF2B-epsilon R284H, GCN4-lacZ luminescence. inhibition, % at 25 µM (by protocol). 27,000 compounds, 0.91% hits;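 active = mutant luminescence inhibited past about 50% while wild type luminescence and mutant growth stay under set limits, limit read from the data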
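material = yeast eIF2B-epsilon R284H mutant carrying GCN4–beta-galactosidase fusion | schedule = 16 h growth with compound at 30 °C, 90 min Beta-Glo step | measured by = luminescence and A595 | compound dosing = one concentration, 25 µM, 0.25% DMSO | read-out basis = % inhibition of reporter signal and growth versus controls | buffer or medium = YPD medium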
Starred values were filed as active, the others as inactive. Only a selection was taken, and hits are over-represented in it overall.

SMILES | eIF2B yeast act
O=C(CCN1CCN(C(=O)c2ccco2)CC1)Nc1ccc(F)cc1 | 68.7*
O=C(c1ccco1)N1CCCN(C(=O)c2ccco2)CC1 | 26.7
CCN1c2ccccc2-c2nc3ccccc3n2C1c1cccnc1 (stereo not drawn) | 4.5
Cc1cc(OCC(=O)Nn2cnnc2)ccc1Br | 21.4
Cc1cc(-c2nn3c(-c4ccccc4)nnc3s2)c2ccccc2n1 | 13.0
O=C(Nc1ccc2c(c1)OCO2)c1nn(-c2ccccc2)c(=O)c2ccccc12 | 3.2
COc1ccc(-c2nnc3ccc(SC)nn23)cc1 | 7.2
CCC1SC2=NC(C)=C(C(=O)OCCOC)C(c3ccc(C(=O)OC)cc3)N2C1=O (stereo not drawn) | 31.7
C=CCn1c(SCC(=O)Nc2sccc2C(N)=O)nc2ccccc2c1=O | 19.3
Cc1cc(C(=O)Nc2nnc(C3CCCCC3)s2)no1 | 51.3*
COc1ccc(-c2cc3nc(C)cc(N)n3n2)cc1 | 82.4*
CC(=O)c1ccc(NC(=O)c2noc3c2CCCCC3)cc1 | 69.4*
CCc1ccc2c(c1)[C@]1(C(=O)N2)[C@@H]2C(=O)N(Cc3ccccc3)C(=O)[C@@H]2[C@@H]2CCCN21 | 9.1
CCC(C)N(C(=O)COC(=O)c1[nH]c(C)c(C(C)=O)c1C)C1CCS(=O)(=O)C1 (stereo not drawn) | 54.5*
COc1cc(/C=C2\C(=O)N(CCC#N)N=C2C)c(Br)cc1OC(C)C | 53.0*
Cn1c(C(=O)O)c(CC(=O)N2CCC(Cc3ccccc3)CC2)c2ccccc21 | 16.1
CSc1cccc(NC(=O)CN(c2cc(C)ccc2C)S(C)(=O)=O)c1 | 19.0
CN(C)c1[nH]c(=O)c(C#N)c2c1CCN2Cc1ccccc1 | 18.2
C=CCn1c(SCC(=O)Nc2ccc(N(C)C)cc2)nnc1-c1cccc(C)c1 | 11.4
CC1CCN(C(=O)CCNC(=O)Cn2cnc3sc4c(c3c2=O)CCCC4)CC1 | 17.1
COC(=O)c1ccccc1NC(=O)CSc1nc(-c2ccco2)cc(C(F)(F)F)n1 | 65.6*
CCOC(=O)Cn1nc(-c2ccc(F)cc2)oc1=O | 7.7
CCn1c(=O)cc(SCC(=O)N2CCN(c3ccccc3OC)CC2)c2ccccc21 | 31.4
O=C(CSc1nnc(-c2cc3ccccc3cc2O)n1Cc1ccco1)N1CCc2ccccc2C1 | 6.1
O=C(CCS(=O)CCC(=O)NCc1ccccc1)NCc1ccccc1 | 54.8*
SMILES | eIF2B yeast act
CC(=O)Nc1ccc(S(=O)(=O)NCCC(=O)NCCc2ccc(F)cc2)cc1 | -36.1
C=CCSc1nc(C)c(CC=C)c(=O)[nH]1 | -22.8
CCc1ccc2c(c1)C1(NN=C(c3ccc(C)cc3)S1)C(=O)N2 (stereo not drawn) | 59.7*
Cc1nc(SCC(C)C)[nH]c(=O)c1Cc1ccccc1 | 31.1
COCc1nnc(NC(=O)c2ccc(S(=O)(=O)N(C)C3CCCCC3)cc2)o1 | -0.8
CCOc1ccc(-n2nc(C(=O)N3CCN(CC)CC3)c3ccccc3c2=O)cc1 | -18.4
Cc1cccn2c(=O)c3cc(C(=O)NC(C)c4ccccc4)c(=N)n(CCCn4ccnc4)c3nc12 (stereo not drawn) | 19.6
Cn1c(C(=O)NCCCN2CCCC2=O)cc2c(=O)n3ccccc3nc21 | 14.2
COc1ccc(OC)c(N(CC(=O)NCc2cccnc2)S(C)(=O)=O)c1 | 4.8
Cc1cc(NC(=O)COC(=O)C(Cc2ccccc2)NC(=O)c2ccco2)no1 (stereo not drawn) | 19.9
C=CCc1cccc(CNc2nc3ccccc3n2C(C)C)c1O | 63.0*
CCN(CC)c1ccc(-c2nnc(SCC(=O)Nc3ccccc3C#N)n2-c2ccccc2)cc1 | -12.0
COC(=O)[C@H](Cc1ccccc1)NC(=O)Nc1ccc(C)cc1 | -10.0
Cc1ccc(S(=O)(=O)C2(C(=O)N3CCCCC3C)CC2)cc1 (stereo not drawn) | 8.6
CC(C)Cc1cc(C(=O)Nc2cc(C(F)(F)F)ccc2Cl)no1 | 20.2
O=c1c2ccccc2nc(CSc2ncnc3nc[nH]c23)n1-c1cccc(C(F)(F)F)c1 | -0.8
Cc1cccc(-c2nnc(SCC#N)n2Cc2ccccc2)c1 | 63.6*
CCOCCCNC(=O)C(NC(=O)c1cnccn1)c1ccc(C)cc1 (stereo not drawn) | 14.6
COc1ccc(C2N(S(=O)(=O)c3ccc(C)cc3)CCN2S(=O)(=O)c2ccc(C)cc2)cc1 | -14.1
CCN1CCN(CC(=O)c2c[nH]c3ccc(C)cc23)CC1 | 15.0
CCOc1cc2[nH]c(=O)n(CC3CCC(C(=O)NC(C)CC)CC3)c(=O)c2cc1OCC (stereo not drawn) | 22.5
CCn1nnc(-c2ccccc2NS(=O)(=O)c2ccc(S(=O)(=O)N(C)C3CCCCC3)cc2)n1 | 13.8
O=C(NC(Cc1ccccc1)C(=O)OCC(=O)N1CCc2ccccc21)c1ccco1 (stereo not drawn) | 52.3*
Cc1ccc(N(CC(=O)NCc2ccccc2Cl)S(=O)(=O)c2cccs2)cc1 | 22.3
O=C(COC(=O)c1ccccc1Nc1cccc(C(F)(F)F)c1)NCc1ccco1 | -13.2
SMILES | eIF2B yeast act
CCn1c(=O)cc(SCC(=O)NCCCN2CCN(c3ccccc3F)CC2)c2ccccc21 | 18.2
CCn1c(NCc2cccc(OC)c2OC)nc2ccccc21 | 17.8
O=C(c1c[nH]c2ccc(S(=O)(=O)N3CCOCC3)cc2c1=O)N1CCCC1 | 60.1*
CCN(CC)C(=O)C(Sc1ccccc1)c1ccccc1 (stereo not drawn) | -35.1
CC(C)NC(=O)C(=O)NC1CCCCCC1 | 22.1
CC(C)NC(=O)CCNS(=O)(=O)c1ccc(Br)cc1 | 82.8*
COC(=O)C1=C(C)NC(C)=C(C(=O)OC)C1c1ccccc1OCc1c(C)no[n+]1[O-] | 22.1
CCCn1c(NCc2cc(OC)ccc2OC)nc2ccccc21 | -14.8
CCS(=O)(=O)NCC(c1cccnc1)N1CCN(c2ccccc2F)CC1 (stereo not drawn) | 2.2
CCCCOC(=O)Nc1cc(OC)c(Cl)cc1OC | 21.9
CCOc1cc(S(=O)(=O)N2CCCCC2)ccc1F | 2.5
COc1ccc(NC(=O)CCNC(=O)Cn2cnc3ccccc3c2=O)c(OC)c1 | -11.2
CCC(=O)N1CN(S(=O)(=O)c2ccc(C)cc2)CC1C (stereo not drawn) | 15.8
CCCC(CCC)C(=O)Nc1cccc(C(=O)O)c1 | 19.9
O=C(Nc1ccc(Cl)c(C(F)(F)F)c1)C1CCCN(S(=O)(=O)c2cnc[nH]2)C1 (stereo not drawn) | 3.8
O=c1c(Cl)c(N2CCCCC2)cnn1-c1nc2ccccc2[nH]1 | 73.2*
COc1ccc2[nH]cc(C(=O)N3CCCCC3)c(=O)c2c1 | 9.7
O=C(Nc1nnc(C2CC2)s1)C1Cc2ccccc2CN1S(=O)(=O)c1ccccc1F (stereo not drawn) | 29.2
CCOC(=O)CSc1nc2sc3c(c2c(=O)[nH]1)CCCC3 | 50.1*
COc1cc(C(=O)Nc2sc(C(=O)N3CCOCC3)c(C)c2C#N)cc(OC)c1OC | 16.4
Cc1ccccc1NCCNc1ccccc1C | 18.8
Cc1cc(NC(=O)C(=O)NCCN2CCN(C(=O)c3cccs3)CC2)ccc1Br | -35.5
O=C(Nc1ccc2c(c1)OCO2)c1noc2c1CCCCC2 | 11.4
Cc1ccc(CNC(=O)CS(=O)CC(=O)O)cc1 (stereo not drawn) | 10.1
CCc1cc(=O)oc2c(C)c(OCC(=O)N3CCCc4ccccc43)ccc12 | 19.3
SMILES | eIF2B yeast act
CCC(C)NC(=O)c1ccccc1NC(=O)COc1ccc(OC)cc1 (stereo not drawn) | 24.5
COC(=O)c1cn(CCOc2ccccc2F)c2ccccc12 | 16.1
N#Cc1c(/N=C/c2cc(Br)cs2)sc2c1CCC2 | 60.1*
COc1cccc(C2(O)CCN(C(=O)Cc3cccnc3)CC2)c1 | -1.2
O=C(CCS(=O)NCc1ccccc1)NCc1ccccc1 (stereo not drawn) | 10.5
Cc1ccc(C)c(-n2c(CNC(=O)c3ccco3)nnc2SCC(=O)N2CCc3ccccc32)c1 | -3.1
COc1ccccc1-n1nc(C(=O)Nc2ccc3c(c2)OCO3)c2ccccc2c1=O | 50.2*
CC(C)(C)NS(=O)(=O)c1cccc2nsnc12 | 31.8
CCOC(=O)c1sc(NC(=O)CSc2n[nH]c(-c3ccc(Cl)cc3Cl)n2)c(C#N)c1C | 31.5
CCN(C(=O)COC(=O)c1[nH]c(C)c(C(C)=O)c1C)C1CCS(=O)(=O)C1 (stereo not drawn) | -3.2
